Laboratory results: ChEMBL document CHEMBL5724801, “EUbOPEN Chemogenomics Library - Multiplex” (2024)
Where “and” joins values, the source holds several entries; their conditions need not be identical. Equal values may be shown once.

test system: HEK-293T; experiment: Multiplex assay against HEK293T; type: toxicity, cell-based; settings: human, 12 h, 1 µM, compound concentration 1 uM
Method in brief: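 Compound was added to live cells that had been stained at seeding with Hoechst33342, BioTracker Green Microtubule Cytoskeleton Dye, MitoTracker Red and Annexin V Alexa Fluor 680, and imaging followed on a CQ1 microscope at 37°C and 5% CO2. CellPathfinder machine-learning gating divided cells into Hoechst high-intensity objects or normal cells, normal cells into healthy, pyknosed or fragmented nuclei, and pyknosed cells into mitotic or apoptotic. Tubulin, mitochondrial-mass and membrane-permeability phenotypes are per cents of healthy-nucleus cells.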

Compound | Population Apoptotic (%) | Population Fragmented Nuclei (%) | Population Healthy Nuclei (%) | Population Hoechst High Intensity Objects (%) | Population Membrane Permeable-Phenotype (%) | Population Mitochondria Different-Phenotype (%) | Population Mitotic Cells (%) | Population Normal (%) | Population Pyknosed Nuclei (%) | Population Tubulin-Different-Phenotype (%)
Cc1c(Cc2ccc3ccccc3n2)c2cc(F)ccc2n1CC(=O)O [TIMAPIPRANT] | 42% | 7% and 6% | 80% | 10% and 7% | 0 | 36% and 55% | 57% | 89% and 92% | 11% and 12% | 20% and 16%
CC(=O)Nc1cccc2c1c(Sc1ccc(Cl)cc1)c(C)n2CC(=O)O [AZD1981] | 37% and 60% | 6% and 5% | 81% and 80% | 6% and 8% | 0 | 46% and 57% | 62% and 40% | 93% and 91% | 11% and 13% | 28% and 18%
CCOc1c2c(c(OCC)c3ncccc13)CN(c1ccc(CS(=O)(=O)NC(=O)Cc3ccccc3OC)cc1C)C2=O | 33% and 35% | 3% and 5% | 81% and 82% | 6% and 5% | 0 | 43% and 54% | 66% and 64% | 93% and 94% | 14% and 12% | 31% and 16%

same assay, conditions: human, 12 h, 1 µM, compound concentration 1 uM

Compound | Total Cell Count
Cc1c(Cc2ccc3ccccc3n2)c2cc(F)ccc2n1CC(=O)O [TIMAPIPRANT] | 394 and 280
CC(=O)Nc1cccc2c1c(Sc1ccc(Cl)cc1)c(C)n2CC(=O)O [AZD1981] | 405 and 314
CCOc1c2c(c(OCC)c3ncccc13)CN(c1ccc(CS(=O)(=O)NC(=O)Cc3ccccc3OC)cc1C)C2=O | 356 and 355

same assay, conditions: human, 12 h, 10 µM, compound concentration 10 uM

Compound | Population Apoptotic (%) | Population Fragmented Nuclei (%) | Population Healthy Nuclei (%) | Population Hoechst High Intensity Objects (%) | Population Membrane Permeable-Phenotype (%) | Population Mitochondria Different-Phenotype (%) | Population Mitotic Cells (%) | Population Normal (%) | Population Pyknosed Nuclei (%) | Population Tubulin-Different-Phenotype (%)
Cc1c(Cc2ccc3ccccc3n2)c2cc(F)ccc2n1CC(=O)O [TIMAPIPRANT] | 32% and 33% | 7% and 6% | 78% | 6% and 5% | 0 | 55% and 63% | 67% and 66% | 93% and 94% | 14% and 15% | 38% and 28%
CC(=O)Nc1cccc2c1c(Sc1ccc(Cl)cc1)c(C)n2CC(=O)O [AZD1981] | 38% and 60% | 8% and 6% | 78% and 77% | 7% and 15% | 0 | 44% and 60% | 61% and 39% | 92% and 84% | 12% and 15% | 29% and 26%
CCOc1c2c(c(OCC)c3ncccc13)CN(c1ccc(CS(=O)(=O)NC(=O)Cc3ccccc3OC)cc1C)C2=O | 45% and 53% | 9% and 7% | 78% and 76% | 4% and 9% | 0 | 49% and 72% | 54% and 46% | 95% and 90% | 12% and 16% | 34% and 29%

same assay, conditions: human, 12 h, 10 µM, compound concentration 10 uM

Compound | Total Cell Count
Cc1c(Cc2ccc3ccccc3n2)c2cc(F)ccc2n1CC(=O)O [TIMAPIPRANT] | 434 and 354
CC(=O)Nc1cccc2c1c(Sc1ccc(Cl)cc1)c(C)n2CC(=O)O [AZD1981] | 403 and 318
CCOc1c2c(c(OCC)c3ncccc13)CN(c1ccc(CS(=O)(=O)NC(=O)Cc3ccccc3OC)cc1C)C2=O | 367 and 362

same assay, conditions: human, 24 h, 1 µM, compound concentration 1 uM

Compound | Population Apoptotic (%) | Population Fragmented Nuclei (%) | Population Healthy Nuclei (%) | Population Hoechst High Intensity Objects (%) | Population Membrane Permeable-Phenotype (%) | Population Mitochondria Different-Phenotype (%) | Population Mitotic Cells (%) | Population Normal (%) | Population Pyknosed Nuclei (%) | Population Tubulin-Different-Phenotype (%)
Cc1c(Cc2ccc3ccccc3n2)c2cc(F)ccc2n1CC(=O)O [TIMAPIPRANT] | 31% and 53% | 10% and 7% | 81% and 83% | 4% and 5% | 1% and 0% | 20% and 38% | 68% and 46% | 95% and 94% | 8% | 15%
CC(=O)Nc1cccc2c1c(Sc1ccc(Cl)cc1)c(C)n2CC(=O)O [AZD1981] | 20% and 54% | 9% and 7% | 80% | 2% and 9% | 0% | 33% and 42% | 79% and 45% | 97% and 90% | 9% and 11% | 23% and 16%
CCOc1c2c(c(OCC)c3ncccc13)CN(c1ccc(CS(=O)(=O)NC(=O)Cc3ccccc3OC)cc1C)C2=O | 35% and 27% | 11% and 5% | 73% and 85% | 5% and 3% | 0% | 28% and 27% | 64% and 72% | 94% and 96% | 14% and 8% | 20% and 10%

same assay, conditions: human, 24 h, 1 µM, compound concentration 1 uM

Compound | Total Cell Count
Cc1c(Cc2ccc3ccccc3n2)c2cc(F)ccc2n1CC(=O)O [TIMAPIPRANT] | 516 and 381
CC(=O)Nc1cccc2c1c(Sc1ccc(Cl)cc1)c(C)n2CC(=O)O [AZD1981] | 568 and 398
CCOc1c2c(c(OCC)c3ncccc13)CN(c1ccc(CS(=O)(=O)NC(=O)Cc3ccccc3OC)cc1C)C2=O | 462 and 473

same assay, conditions: human, 24 h, 10 µM, compound concentration 10 uM

Compound | Population Apoptotic (%) | Population Fragmented Nuclei (%) | Population Healthy Nuclei (%) | Population Hoechst High Intensity Objects (%) | Population Membrane Permeable-Phenotype (%) | Population Mitochondria Different-Phenotype (%) | Population Mitotic Cells (%) | Population Normal (%) | Population Pyknosed Nuclei (%) | Population Tubulin-Different-Phenotype (%)
Cc1c(Cc2ccc3ccccc3n2)c2cc(F)ccc2n1CC(=O)O [TIMAPIPRANT] | 32% and 37% | 7% and 12% | 78% and 77% | 4% and 5% | 0% | 31% and 44% | 67% and 62% | 95% and 94% | 13% and 10% | 28% and 20%
CC(=O)Nc1cccc2c1c(Sc1ccc(Cl)cc1)c(C)n2CC(=O)O [AZD1981] | 40% and 59% | 7% and 8% | 79% and 81% | 4% and 12% | 0% | 28% and 45% | 59% and 40% | 95% and 87% | 13% and 9% | 25% and 19%
CCOc1c2c(c(OCC)c3ncccc13)CN(c1ccc(CS(=O)(=O)NC(=O)Cc3ccccc3OC)cc1C)C2=O | 18% and 32% | 10% and 8% | 75% and 82% | 4% and 8% | 0% and 1% | 36% and 49% | 81% and 67% | 95% and 91% | 14% and 9% | 28% and 17%

same assay, conditions: human, 24 h, 10 µM, compound concentration 10 uM

Compound | Total Cell Count
Cc1c(Cc2ccc3ccccc3n2)c2cc(F)ccc2n1CC(=O)O [TIMAPIPRANT] | 560 and 475
CC(=O)Nc1cccc2c1c(Sc1ccc(Cl)cc1)c(C)n2CC(=O)O [AZD1981] | 526 and 387
CCOc1c2c(c(OCC)c3ncccc13)CN(c1ccc(CS(=O)(=O)NC(=O)Cc3ccccc3OC)cc1C)C2=O | 446 and 481

same assay, conditions: human, 48 h, 1 µM, compound concentration 1 uM

Compound | Population Apoptotic (%) | Population Fragmented Nuclei (%) | Population Healthy Nuclei (%) | Population Hoechst High Intensity Objects (%) | Population Membrane Permeable-Phenotype (%) | Population Mitochondria Different-Phenotype (%) | Population Mitotic Cells (%) | Population Normal (%) | Population Pyknosed Nuclei (%) | Population Tubulin-Different-Phenotype (%)
Cc1c(Cc2ccc3ccccc3n2)c2cc(F)ccc2n1CC(=O)O [TIMAPIPRANT] | 26% and 17% | 13% and 15% | 78% and 76% | 2% and 3% | 1% and 0% | 9% and 25% | 73% and 82% | 97% and 96% | 8% | 6% and 12%
CC(=O)Nc1cccc2c1c(Sc1ccc(Cl)cc1)c(C)n2CC(=O)O [AZD1981] | 21% and 38% | 15% and 13% | 78% and 79% | 1% and 3% | 1% | 18% and 20% | 78% and 61% | 98% and 96% | 6% | 10% and 12%
CCOc1c2c(c(OCC)c3ncccc13)CN(c1ccc(CS(=O)(=O)NC(=O)Cc3ccccc3OC)cc1C)C2=O | 29% and 33% | 13% and 11% | 79% and 83% | 3% and 1% | 0% | 20% and 14% | 70% and 66% | 96% and 98% | 6% and 5% | 13% and 7%

same assay, conditions: human, 48 h, 1 µM, compound concentration 1 uM

Compound | Total Cell Count
Cc1c(Cc2ccc3ccccc3n2)c2cc(F)ccc2n1CC(=O)O [TIMAPIPRANT] | 799 and 566
CC(=O)Nc1cccc2c1c(Sc1ccc(Cl)cc1)c(C)n2CC(=O)O [AZD1981] | 908 and 570
CCOc1c2c(c(OCC)c3ncccc13)CN(c1ccc(CS(=O)(=O)NC(=O)Cc3ccccc3OC)cc1C)C2=O | 822 and 770

same assay, conditions: human, 48 h, 10 µM, compound concentration 10 uM

Compound | Population Apoptotic (%) | Population Fragmented Nuclei (%) | Population Healthy Nuclei (%) | Population Hoechst High Intensity Objects (%) | Population Membrane Permeable-Phenotype (%) | Population Mitochondria Different-Phenotype (%) | Population Mitotic Cells (%) | Population Normal (%) | Population Pyknosed Nuclei (%) | Population Tubulin-Different-Phenotype (%)
Cc1c(Cc2ccc3ccccc3n2)c2cc(F)ccc2n1CC(=O)O [TIMAPIPRANT] | 33% and 36% | 10% and 14% | 79% and 78% | 4% | 1% and 0% | 24% and 33% | 66% and 63% | 95% | 9% and 6% | 17% and 16%
CC(=O)Nc1cccc2c1c(Sc1ccc(Cl)cc1)c(C)n2CC(=O)O [AZD1981] | 37% and 33% | 14% and 16% | 78% | 2% and 4% | 0% | 18% and 26% | 62% and 66% | 97% and 95% | 7% and 5% | 11%
CCOc1c2c(c(OCC)c3ncccc13)CN(c1ccc(CS(=O)(=O)NC(=O)Cc3ccccc3OC)cc1C)C2=O | 41% and 33% | 13% and 12% | 78% and 81% | 4% and 3% | 1% and 0% | 32% and 22% | 58% and 66% | 95% and 96% | 8% and 6% | 16% and 11%

same assay, conditions: human, 48 h, 10 µM, compound concentration 10 uM

Compound | Total Cell Count
Cc1c(Cc2ccc3ccccc3n2)c2cc(F)ccc2n1CC(=O)O [TIMAPIPRANT] | 752 and 630
CC(=O)Nc1cccc2c1c(Sc1ccc(Cl)cc1)c(C)n2CC(=O)O [AZD1981] | 751 and 556
CCOc1c2c(c(OCC)c3ncccc13)CN(c1ccc(CS(=O)(=O)NC(=O)Cc3ccccc3OC)cc1C)C2=O | 631 and 724
